Assay outcomes from PubChem.
An excerpt weighted towards active compounds, which were near 10% of everything screened.
Lmaj promast = inhibitors of Leishmania major promastigote growth; actives 9% (n = 200,000); inhibition, % at 10 µM; Leishmania major promastigotes, resazurin fluorescence viability; in the data active = inhibition above about 50%;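 also: promastigotes grown with compound for 44 hours at 28 °C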
PMI act satM6P = PMI (human) activation, high substrate; coupled PMI enzyme assay, resazurin fluorescence, 20 min; active compounds read high; 1 = untreated enzyme, 0 = substrate-free blank; activation factor at 20 µM; actives 0.34% (n = 190,000); AID 1216;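 active = activation factor of 2 or more at 20 µM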
Target sequence (P34949 whole entry, looked up): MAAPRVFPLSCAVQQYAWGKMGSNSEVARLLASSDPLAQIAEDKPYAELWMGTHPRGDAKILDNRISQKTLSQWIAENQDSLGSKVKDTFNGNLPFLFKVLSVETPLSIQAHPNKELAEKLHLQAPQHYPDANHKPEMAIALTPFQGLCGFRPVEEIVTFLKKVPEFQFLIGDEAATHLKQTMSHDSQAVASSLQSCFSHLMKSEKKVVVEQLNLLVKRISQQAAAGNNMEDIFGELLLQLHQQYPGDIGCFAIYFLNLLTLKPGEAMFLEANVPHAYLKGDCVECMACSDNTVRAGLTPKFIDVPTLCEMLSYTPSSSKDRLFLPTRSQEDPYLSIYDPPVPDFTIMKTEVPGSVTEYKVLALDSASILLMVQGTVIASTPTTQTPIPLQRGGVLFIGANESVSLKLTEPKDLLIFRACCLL
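Test system: human phosphomannose isomerase with PGI, G6PDH, diaphorase coupling enzymes; amount: 15 ng/mL PMI; incubation: enzyme reaction with compound 20 min at room temperature; technique: resorufin fluorescence (Ex 544/Em 590 nm) from resazurin via diaphorase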
Diaph act CS = diaphorase activation or chemical reduction counter-screen. Diaphorase/resazurin coupled assay, resorufin fluorescence, 16 min; active compounds read high; 1 = vehicle wells, 0 = NADH-free wells. activation factor at 20 µM. actives 0.005% (n = 190,000);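 active = diaphorase activity raised at least twofold by the compound at 20 µM; inactive = activation factor below 2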
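Material: Clostridium kluyveri diaphorase, purified enzyme; Quantity: enzyme 0.07 U/mL final; Medium: HEPES pH 7.4 buffer with MgCl2 and Tween 20; Dosing: single compound dose of 20 µM, 1% DMSO final; Schedule: 16 min reaction at room temperature; Measured by: red resorufin fluorescence at 544/590 nm excitation/emission.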
WT yeast gro inh = growth inhibition of WT yeast, mitochondrial fusion screen; mitochondrial fusion phenotypic screen, WT strain; actives 2.1% (n = 190,000); inhibition, % at 10 µM; AID 1362; in the data active = inhibition above about 58%; tested in S. cerevisiae
PMI act = activators of human phosphomannose isomerase. purified human PMI, coupled resazurin fluorescence, 20 min; active compounds read high; 1 = vehicle control, 0 substrate-free wells. P34949. AID 1214. actives 0.005% (n = 190,000). activation factor at 20 µM;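 active = activation factor of 2 or more at 20 µM, relative to plate controls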
The depositor's hits bear a star; / = not tested or not shown.

SMILES	Lmaj promast	PMI act satM6P	Diaph act CS	WT yeast gro inh	PMI act
Cc1nn(Cc2ccccc2)c(C)c1NC(=O)CSc1nc2c(c(C(F)(F)F)n1)CCc1ccccc1-2	67.6*	1.1	0.9	-0.9	0.9
S=c1[nH]nc(-c2ccccn2)n1/N=C/c1ccc(-c2ccccc2Br)o1	-6.9	1.3	0.9	27.5	1.1
Cc1nn(-c2ccccc2)c(C)c1/C=N/Nc1nc2ccccc2[nH]1	100.4*	0.9	1.1	32.5	1
O=C(CCSCCc1ccccn1)Nc1cccc([N+](=O)[O-])c1	-1.3	1.1	1	-17.7	1.1
O=C(NCC(c1ccco1)N1CCCCC1)c1ccc(OCc2ccccc2)cc1 (stereo not drawn)	29.8	1	0.9	71.5*	1
COc1ccc(NC(=S)N2CCC(N(C)CC3CCCO3)CC2)cc1Cl (stereo not drawn)	95.3*	1	1	-4.8	0.9
C=CCNC(=O)c1c(N)n(-c2cccc(S(N)(=O)=O)c2)c2nc3ccccc3nc12	84.0*	0.6	0.7	-3.2	0.8
COc1cc(/C=C/C(=O)OCC(=O)N2CCc3ccccc3C2)ccc1O	75.9*	0.8	0.8	-26.7	0.9
Cc1ccccc1N/C=C/C(=C(C#N)C#N)N(C)C	-2.4	1	0.9	-20.0	1
NC(=O)c1ccc(NC(=O)COC(=O)c2c3c(nc4ccccc24)/C(=C\c2cccs2)CCC3)cc1	14.5	0.9	0.8	75.5*	0.9
Cn1cnnc1Sc1nc([N+](=O)[O-])nn1C	-1.6	0.9	0.9	-3.8	1
COc1ccc(NC(=O)OCCn2c([N+](=O)[O-])cnc2C)cc1	53.5*	0.9	0.8	-16.1	0.9
CCn1c(=O)c([N+](=O)[O-])c(NCCc2ccccc2)c2ccccc21	100.2*	0.8	0.7	-8.1	0.8
CCN(CC)CC(=O)Nc1c(C)cccc1C	17.5	1	0.9	-14.7	1.1
Cc1ccc(SCC2(O)CCN(S(=O)(=O)c3ccc(Cl)cc3)CC2)cc1	3.4	0.9	0.8	43.1	0.8
CCC1CSC(Nc2ccc(C(=O)/C=C/c3cccc(C)c3)cc2)=N1 (stereo not drawn)	13.8	0.9	0.9	33.2	0.7
COc1ccc(CCN2C(=O)NC(NC(=O)C(C)(C)C)(C(F)(F)F)C2=O)cc1OC (stereo not drawn)	-6.9	1	1	16.6	1
COc1ccc(C(=O)/C=C/c2ccc(OC)c(CN3CCOCC3)c2)cc1	86.0*	1	1	-8.7	0.9
CCn1c(SCC(=O)Nc2nc(C)c(C)s2)nc2cccnc21	91.6*	0.9	0.8	1.6	1
CCOC(=O)C1=C(C)NC(C)=C(C(=O)OC)C1c1cccc([N+](=O)[O-])c1 (stereo not drawn)	13.9	1	0.9	16.0	1
COc1ccc(CN2CCC(C(=O)N3CCN(c4ccccc4F)CC3)CC2)cc1OC	-1.9	1	0.9	18.2	0.9
CC(=O)OC1C2CCC1C([N+]1(C)CCCCC1)CC2 (stereo not drawn)	-1.7	0.9	0.9	8.8	0.7
CCOC(=O)C(NS(=O)(=O)c1ccccc1)(C(F)(F)F)P(=O)(OCC(C)C)OCC(C)C (stereo not drawn)	-12.7	2*	1	2.3	1.8
COc1ccc(/C=C/C(=O)C23CC4CC(CC(C4)C2)C3)cc1CN1CCOCC1	66.3*	0.9	1	23.9	0.8
Cc1ccc(CN2CCN(Cc3cccc4c3OCO4)CC2CCO)cc1 (stereo not drawn)	58.0*	0.9	1	3.6	1
SMILES	Lmaj promast	PMI act satM6P	Diaph act CS	WT yeast gro inh	PMI act
Cc1ccc(OCCOCCN2CCN(C)CC2)c([N+](=O)[O-])c1	-5.7	1	0.7	-17.6	0.9
CSc1ccc(S(=O)(=O)NCc2ccc(Cl)cc2Cl)cc1	0.4	0.9	0.7	53.5	0.8
CC(C)C(=O)N1CCN(c2cc(N3CCN(C)CC3)c(F)cc2[N+](=O)[O-])CC1	96.0*	1.1	1	-5.4	1
S=C(NCc1ccc2c(c1)OCO2)NC1CC1	-0.3	1	1.1	27.5	1
C=CCc1cc(C=O)cc(OCC)c1OCc1ccc(Cl)cc1	85.9*	1	1	28.0	0.9
CCN1C(=O)S/C(=C/c2ccsc2)C1=O	-1.8	0.9	0.9	11.7	0.9
Cc1cc2nc(CCN(Cc3cccnc3)C(=S)Nc3ccc(F)cc3)[nH]c2cc1C	6.8	0.9	0.8	-7.6	0.8
CC(C)(C)C(=O)Nc1ccccc1C(=O)Nc1ccccn1	1.2	1	1	8.3	1.1
